In PubChem BioAssay one finds outcome and potentiation data, which are given here for 40 molecules.

Calls of active or inactive are those of the source.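 Rule for the calls, unless noted: active = current rise at least 3 SD above the untreated control mean in each of two repeat wells; inactive = the rest.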

Sequence of Potassium voltage-gated channel subfamily KQT member 1 (Homo sapiens) (P51787 whole entry, looked up): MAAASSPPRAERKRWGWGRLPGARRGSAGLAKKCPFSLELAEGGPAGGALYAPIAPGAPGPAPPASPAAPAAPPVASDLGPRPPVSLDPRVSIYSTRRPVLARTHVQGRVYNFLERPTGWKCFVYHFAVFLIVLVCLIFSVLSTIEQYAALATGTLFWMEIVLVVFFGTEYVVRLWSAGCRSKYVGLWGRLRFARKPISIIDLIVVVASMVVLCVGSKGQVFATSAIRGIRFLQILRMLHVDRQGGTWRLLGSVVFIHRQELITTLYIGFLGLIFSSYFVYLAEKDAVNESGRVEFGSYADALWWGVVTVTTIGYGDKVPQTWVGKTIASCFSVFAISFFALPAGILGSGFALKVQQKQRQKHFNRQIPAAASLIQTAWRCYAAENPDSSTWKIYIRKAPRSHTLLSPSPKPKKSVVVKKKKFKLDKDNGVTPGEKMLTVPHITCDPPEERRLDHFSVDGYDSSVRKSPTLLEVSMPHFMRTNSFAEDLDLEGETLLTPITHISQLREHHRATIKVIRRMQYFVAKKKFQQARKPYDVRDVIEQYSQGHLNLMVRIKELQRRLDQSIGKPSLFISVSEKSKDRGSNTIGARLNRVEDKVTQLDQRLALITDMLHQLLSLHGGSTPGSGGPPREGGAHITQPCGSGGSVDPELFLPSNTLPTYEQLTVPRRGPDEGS

For the first assay, the target named is Potassium voltage-gated channel subfamily KQT member 2 (Rattus norvegicus) (UniProt O88943). In words: KCNQ2 thallium flux enhancement – KCNQ2-CHO-K1 cells, selectivity assay for KCNQ1 potentiator project (AID 493009;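 active = mean duplicate potentiation above the buffer control mean plus 5 SD of buffer wells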;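 note: assay conditions were tuned for KCNQ1 rather than KCNQ2 modulators; signal is max minus min fluorescence divided by baseline after thallium stimulus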). As to conditions: FluxOR thallium flux fluorescence, at 10 µM; stronger effect = higher value, scaled: buffer 0, activator control 100.
Sequence of Potassium voltage-gated channel subfamily KQT member 2 (Rattus norvegicus) (O88943 whole entry, looked up): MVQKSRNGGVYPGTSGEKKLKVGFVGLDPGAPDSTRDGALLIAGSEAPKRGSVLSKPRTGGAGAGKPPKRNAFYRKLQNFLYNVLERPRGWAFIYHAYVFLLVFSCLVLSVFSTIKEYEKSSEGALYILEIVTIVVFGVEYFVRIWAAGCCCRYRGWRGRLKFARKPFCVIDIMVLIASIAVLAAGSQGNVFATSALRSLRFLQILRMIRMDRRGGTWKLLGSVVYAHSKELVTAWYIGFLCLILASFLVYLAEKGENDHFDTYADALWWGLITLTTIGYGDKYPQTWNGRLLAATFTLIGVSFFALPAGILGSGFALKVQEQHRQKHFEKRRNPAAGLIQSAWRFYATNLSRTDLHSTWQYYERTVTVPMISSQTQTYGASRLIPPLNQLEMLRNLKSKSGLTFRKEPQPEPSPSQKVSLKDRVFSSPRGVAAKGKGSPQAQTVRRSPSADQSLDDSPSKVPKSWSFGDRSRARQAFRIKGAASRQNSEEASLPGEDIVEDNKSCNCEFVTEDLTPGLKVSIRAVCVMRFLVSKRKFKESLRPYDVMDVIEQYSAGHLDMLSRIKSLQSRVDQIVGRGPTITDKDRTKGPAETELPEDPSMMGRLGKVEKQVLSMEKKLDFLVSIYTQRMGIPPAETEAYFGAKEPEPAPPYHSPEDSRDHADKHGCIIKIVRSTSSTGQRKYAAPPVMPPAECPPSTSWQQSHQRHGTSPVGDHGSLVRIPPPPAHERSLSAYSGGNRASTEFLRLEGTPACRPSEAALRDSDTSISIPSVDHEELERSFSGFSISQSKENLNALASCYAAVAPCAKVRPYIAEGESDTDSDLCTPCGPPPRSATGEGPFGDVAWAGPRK
Consider `C/C(Cl)=C\Cn1c(O)c(N=NC(N)=S)c2cc(Br)ccc21`, for which the result was inactive.
Take `COC(=O)c1c(NC(=O)c2ccccc2)sc(C(=O)c2ccccc2)c1C`: the outcome was inactive.
On to `CCOC(=O)/C(=C\c1cccnc1)C(=O)c1cc(C(C)=O)c(Nc2ccccc2)s1`, for which the outcome was inactive.
As to `CCCCc1nc2sc3c(SCCN(C)C)ncnc3c2c2c1CCC2`, the potentiation was 183% (active).
Turning to `O=C(NC(=S)Nc1ccccc1N1CCCCC1)c1ccc(F)cc1Cl`, the outcome was inactive.
Take `Cn1ncc2c(O/N=C(\N)c3ccc(C(C)(C)C)cc3)ncnc21`: the result was inactive.
With `Cc1nc(SC(C)C(=O)c2c(N)n(C)c(=O)n(C)c2=O)c2c(C)c(C)sc2n1` (stereo not drawn), the potentiation is 256% (active).
For `CCc1ccc(S(=O)(=O)Nc2cc3c(cc2N2CCCCC2)n(C)c(=O)c(=O)n3C)cc1`, the result was inactive.
Turning to `COc1cccc(C(=O)NNC(=O)C(=O)Nc2ccc(C)cc2)c1`, the potentiation was 308% (active).
`Cc1cc(/C=N/NC(=O)c2cccs2)c(C)n1-c1ccccc1`: the outcome was inactive.
Same read-out and setting: then `C[C@@H](NC(=O)[C@@H]1Cc2ccccc2CN1)C(=O)NC1CCCC1`, with “inactive”.
On the same count and under the same terms, then `Cc1ccc(NC(=S)N2CCC(N(C)CC3CCCO3)CC2)cc1` (stereo not drawn), with “inactive”.
On to `CCc1cc2c(=O)[nH]c(-c3ccccn3)nc2s1`, for which the potentiation is 226% (active).
For `COc1ccc(NS(=O)(=O)c2ccc(N/N=C(\C)c3ccncc3)c([N+](=O)[O-])c2)cc1`, the outcome was inactive.
`CC(C)(C)c1cc(C(=O)NNC(=O)c2ccc(Cl)cc2)no1`: the potentiation is 257% (active).
Regarding `Cc1snnc1C(=O)NC(=S)Nc1ccccc1`, the potentiation was 270% (active).
Turning to `Cc1nn(-c2ccccc2)c2nc(C(Cl)(Cl)Cl)[nH]c(=O)c12`, the result was inactive.
As for `O=S(=O)(NC(=S)NC1CCCCC1)c1ccc(Br)cc1`, the potentiation is 190% (active).
Turning to `Cc1ccc(C(C(=O)NC2CCCCC2)N(Cc2cccnc2)C(=O)C2COc3ccccc3O2)o1` (stereo not drawn), the result was inactive.
In the case of `Cc1ccc(-n2c(=S)[nH]c3c(oc4ccccc43)c2=O)cc1C`, the potentiation was 150% (active).
For the molecule `CCC1CCc2c(sc(NC(=O)C3CC=CCC3C(=O)O)c2C#N)C1` (stereo not drawn), the outcome was inactive.
Take `CCOc1ccc2[nH]c(=O)c(CN(Cc3ccc(C)cc3)C(=O)N3CCCC3)cc2c1`: the outcome was inactive.
`COc1ccc(-c2nnc(Nc3nc4c(OC)cccc4s3)o2)cc1`: the potentiation is 392% (active).

A further assay has as its target Potassium voltage-gated channel subfamily KQT member 1 (Homo sapiens) (UniProt P51787). As to the kind of experiment: KCNQ1 activators by electrophysiology – IonWorks patch clamp, KCNQ1-CHO cells, orthogonal assay for KCNQ1 potentiator project, confirmation (AID 493184). To be noted: automated patch clamp current, at 10 µM; stronger effect = higher value. The gist of the method: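 Read-out: Percent current increase versus pre-compound level | Assay system: CHO cells carrying KCNQ1 | Measured by: Automated perforated-patch electrophysiology | Medium: External bath solution at pH 7.4 | Dosing: One dose, 10 µM final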
Background: In patch-clamp work, channel activity is measured electrically.
In the case of `COc1ccc(-c2cc(C(=O)Nc3c(Cl)cc(Cl)cc3Cl)c3ccccc3n2)cc1OC`, the outcome was inactive.
Same read-out and setting: next, `CCOC(=O)c1c(C)[nH]c(C(=O)Cn2nnc(-c3ccccc3Cl)n2)c1C`: “inactive”; `COC(=O)C1CCCN1C(=O)COc1ccc(Cl)cc1Br` (stereo not drawn): “inactive”.
Regarding `O=C1Nc2cc(C(=O)NCCCN3CCOCC3)ccc2S/C1=C/c1cccc(Cl)c1`, the outcome was inactive.
Consider `COC(=O)c1cn(NC(=O)Cc2ccc(Cl)c(Cl)c2)c(=O)c2ccccc12`, for which the result was inactive.
The same measure, in the same setting: next, `CCN(CC)c1ccc(/C=N/Nc2nc3ccccc3[nH]2)c(O)c1`: “inactive”; `O=C(NC(=S)Nc1nc2ccccc2s1)c1cccs1`: “inactive”.
The same measure, in the same setting: then `CCOc1ccc(S(=O)(=O)N2CCCC(C(=O)NCCN3CCOCC3)C2)cc1Cl` (stereo not drawn), with “inactive”.
With `Nc1c(C(=O)Nc2ccc(F)cc2)nnn1-c1cccc(C(F)(F)F)c1`, the outcome was inactive.
As to `O=C(NC(=S)Nc1ccc(N2CCCCC2)cc1)c1ccco1`, the outcome was inactive.
With `CSC(=S)N/N=C(\C)c1ccccc1`, the outcome was inactive.
On the same count and under the same terms, next, `CC(=O)/C=C1/C(=O)Nc2ccccc21`: “inactive”; `Cc1nnc(SCC(=O)N(Cc2ccccc2)C(C)C)n1-c1ccccc1`: “inactive”; `COc1ccc(/C=N\NC(=S)SCN2C(=O)C3CCC(C)(C2=O)C3(C)C)cc1` (stereo not drawn): “inactive”.
As for `CCCc1cc2c(-c3ccccc3)cc(=O)oc2cc1OCc1ccc(C(=O)O)o1`, the outcome was inactive.
As to `Cc1cc2ccccn2c1C(=S)NC(=O)c1ccccc1`, the outcome was inactive.
On the same count and under the same terms, next, `Cc1ccccc1-n1c(C)cc(/C=N/NC(=O)c2ccncc2)c1C`: “inactive”; `C/C(Cl)=C\Cn1c(O)c(N=NC(N)=S)c2cc(Br)ccc21`: “inactive”.
As for `COC(=O)c1c(NC(=O)c2ccccc2)sc(C(=O)c2ccccc2)c1C`, the result was inactive.
The same measure, in the same setting: then `CCOC(=O)/C(=C\c1cccnc1)C(=O)c1cc(C(C)=O)c(Nc2ccccc2)s1`, with “inactive”; and `CCCCc1nc2sc3c(SCCN(C)C)ncnc3c2c2c1CCC2`, with “inactive”.
The same measure, in the same setting: then `O=C(NC(=S)Nc1ccccc1N1CCCCC1)c1ccc(F)cc1Cl`, with “inactive”; and `Cn1ncc2c(O/N=C(\N)c3ccc(C(C)(C)C)cc3)ncnc21`, with “inactive”.
As for `Cc1nc(SC(C)C(=O)c2c(N)n(C)c(=O)n(C)c2=O)c2c(C)c(C)sc2n1` (stereo not drawn), the outcome was inactive.
Still for that read-out and setting: next, `CCc1ccc(S(=O)(=O)Nc2cc3c(cc2N2CCCCC2)n(C)c(=O)c(=O)n3C)cc1`: “inactive”; `COc1cccc(C(=O)NNC(=O)C(=O)Nc2ccc(C)cc2)c1`: “inactive”; `Cc1cc(/C=N/NC(=O)c2cccs2)c(C)n1-c1ccccc1`: “inactive”.
In the case of `C[C@@H](NC(=O)[C@@H]1Cc2ccccc2CN1)C(=O)NC1CCCC1`, the outcome was inactive.
The same measure, in the same setting: next, `Cc1ccc(NC(=S)N2CCC(N(C)CC3CCCO3)CC2)cc1` (stereo not drawn): “inactive”; `CCc1cc2c(=O)[nH]c(-c3ccccn3)nc2s1`: “inactive”.
As for `COc1ccc(NS(=O)(=O)c2ccc(N/N=C(\C)c3ccncc3)c([N+](=O)[O-])c2)cc1`, the outcome was inactive.
Still for that read-out and setting: then `CC(C)(C)c1cc(C(=O)NNC(=O)c2ccc(Cl)cc2)no1`, with “inactive”.
Still for that read-out and setting: then `Cc1snnc1C(=O)NC(=S)Nc1ccccc1`, with “inactive”; and `Cc1nn(-c2ccccc2)c2nc(C(Cl)(Cl)Cl)[nH]c(=O)c12`, with “inactive”.
As to `O=S(=O)(NC(=S)NC1CCCCC1)c1ccc(Br)cc1`, the outcome was inactive.
Still for that read-out and setting: next, `Cc1ccc(C(C(=O)NC2CCCCC2)N(Cc2cccnc2)C(=O)C2COc3ccccc3O2)o1` (stereo not drawn): “inactive”; `Cc1ccc(-n2c(=S)[nH]c3c(oc4ccccc43)c2=O)cc1C`: “inactive”; `CCC1CCc2c(sc(NC(=O)C3CC=CCC3C(=O)O)c2C#N)C1` (stereo not drawn): “inactive”.
Same read-out and setting: then `CCOc1ccc2[nH]c(=O)c(CN(Cc3ccc(C)cc3)C(=O)N3CCCC3)cc2c1`, with “inactive”.
The same measure, in the same setting: then `COc1ccc(-c2nnc(Nc3nc4c(OC)cccc4s3)o2)cc1`, with “inactive”.
